# Measurements: ChEMBL document CHEMBL1140401, “Synthesis and pharmacological evaluation of Tic-hydantoin derivatives as selective sigma1 ligands. Part 2” (Bioorg Med Chem Lett, 2005)
# Legend:
# [1] = target: Sigma 2 receptor; assay: Inhibitory activity against opioid sigma 2 receptor in rat cerebral cortex using [3H]DTG (+300 nM (+)pentazocine) as radio ligand at pH 7.5 for 120 min at 22 degree C; format: tissue-based
# [2] = tested on: MRC5; assay: Cytotoxicity against a human diploid embryonic lung cell line (MRC-5 cells) using the colorimetric MTT assay; format: functional
# Outline: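 MRC-5 human embryonic lung cells were exposed to the compounds, and viability was read by colorimetric MTT assay. The read-out is the CC50.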
# [3] = target: Sigma non-opioid intracellular receptor 1 (Cavia porcellus) (UniProt Q60492); assay: Selectivity index against opioid receptor sigma 1 versus cytotoxicity to that of inhibitory concentration
# Sigma non-opioid intracellular receptor 1 (Cavia porcellus), sequence (Q60492 whole entry, looked up): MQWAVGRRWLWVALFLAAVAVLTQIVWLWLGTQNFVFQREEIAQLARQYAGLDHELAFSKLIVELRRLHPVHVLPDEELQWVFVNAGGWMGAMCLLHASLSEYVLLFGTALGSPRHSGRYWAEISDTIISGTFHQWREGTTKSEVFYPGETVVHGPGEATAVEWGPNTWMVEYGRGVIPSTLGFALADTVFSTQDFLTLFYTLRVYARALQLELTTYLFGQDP
SMILES,IC50 [1],CC50 [2],IS [3]
O=C1[C@@H]2Cc3ccccc3CN2C(=O)N1CCCNCc1ccccc1,> 1000 nM,,
CN(CCCc1ccccc1)CCN1C(=O)[C@@H]2Cc3ccccc3CN2C1=O,,136 µM,10000
O=C1[C@@H]2Cc3ccccc3CN2C(=O)N1CCN1CCCCC1,> 1000 nM,,
CN(CCCCCc1ccccc1)CCN1C(=O)[C@@H]2Cc3ccccc3CN2C1=O,> 1000 nM,,
CN(CCCCN1C(=O)[C@@H]2Cc3ccccc3CN2C1=O)CCc1ccccc1,,106 µM,10700
O=C1[C@@H]2Cc3ccccc3CN2C(=O)N1CCCNCCCCc1ccccc1,,31 µM,2950

# More lines, main results first:
IC50 [1],SMILES,CC50 [2],IS [3]
502 nM,CN(CCCN1C(=O)[C@@H]2Cc3ccccc3CN2C1=O)Cc1ccccc1,196 µM,
> 100 nM,CN(CCCCN1C(=O)[C@@H]2Cc3ccccc3CN2C1=O)Cc1ccccc1,,
21 nM,CN(CCCN1C(=O)[C@@H]2Cc3ccccc3CN2C1=O)CCc1ccccc1,,
81 nM,CN(CCCCCN1C(=O)[C@@H]2Cc3ccccc3CN2C1=O)Cc1ccccc1,101 µM,20200
972 nM,CN(CCN1C(=O)[C@@H]2Cc3ccccc3CN2C1=O)Cc1ccccc1,107 µM,23800
358 nM,CN(CCCCc1ccccc1)CCN1C(=O)[C@@H]2Cc3ccccc3CN2C1=O,,
